For test [1], the system named is Streptococcus intermedius. Nature of the test: Antimicrobial activity against Streptococcus intermedius NCTC 11324 assessed as biofilm formation at 0.10 to 0.25 ug/ml. In kind it is functional, organism-based. Summed up: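 Wild-type NCTC 11324 was grown overnight in TSB and inoculated into TSB with ampicillin (0.02 to 0.10 μg/ml), ciprofloxacin (0.10 to 0.28 μg/ml) or tetracycline (0.05 to 0.30 μg/ml), added at time zero. Wells held plastic coverslips and were incubated 12 h at 37°C in 5% CO2 aerobic air. Biofilm was measured as described previously. Experiments were done three times in three parallels.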

Test [2] has as its system Streptococcus intermedius. Nature of the test: Antimicrobial activity against Streptococcus intermedius NCTC 11324 biofilm assessed as biofilm bacterial count at 0.10 ug/ml (Rvb =402.9 +/- 26.88 10^5 CFU/ml). In kind it is functional.
For test [3], the system named is Streptococcus intermedius. Kind of test: Antimicrobial activity against Streptococcus intermedius NCTC 11324 biofilm assessed as biofilm bacterial count at 0.15 ug/ml (Rvb =402.9 +/- 26.88 10^5 CFU/ml). In kind it is functional.
For test [4], the system named is Streptococcus intermedius. Nature of the test: Antimicrobial activity against Streptococcus intermedius NCTC 11324 biofilm assessed as biofilm bacterial count at 0.20 ug/ml (Rvb =402.9 +/- 26.88 10^5 CFU/ml). In kind it is functional.
The test system of test [5] is Streptococcus intermedius. Nature of the test: Antimicrobial activity against Streptococcus intermedius SI006 biofilm harboring luxS mutant gene assessed as biofilm bacterial count at 0.10 ug/ml (Rvb =310.8 +/- 17.10 10^5 CFU/ml). In kind it is functional.
For test [6], the system named is Streptococcus intermedius. Nature of the test: Antimicrobial activity against Streptococcus intermedius SI006 biofilm harboring luxS mutant gene assessed as biofilm bacterial count at 0.15 ug/ml (Rvb =310.8 +/- 17.10 10^5 CFU/ml). In kind it is functional.
Test [7] relates to Streptococcus intermedius. Kind of test: Antimicrobial activity against Streptococcus intermedius SI006 biofilm harboring luxS mutant gene assessed as biofilm bacterial count at 0.20 ug/ml (Rvb =310.8 +/- 17.10 10^5 CFU/ml). In kind it is functional.
The subject of test [8] is Streptococcus intermedius. Nature of the test: Antimicrobial activity against Streptococcus intermedius SI006 biofilm harboring luxS mutant gene assessed as biofilm bacterial count at 0.10 ug/ml in presence of 0.8 nM autoinducer 4,5-dihydroxy-2,3-pentanedione (Rvb =413.7 +/- 24.47 10^5 CFU/ml). In kind it is functional.
Test [9] has as its system Streptococcus intermedius. Kind of test: Antimicrobial activity against Streptococcus intermedius SI006 biofilm harboring luxS mutant gene assessed as biofilm bacterial count at 0.20 ug/ml in presence of 0.8 nM autoinducer 4,5-dihydroxy-2,3-pentanedione (Rvb =413.7 +/- 24.47 10^5 CFU/ml). In kind it is functional.
The test system of test [10] is Streptococcus intermedius. Nature of the test: Antimicrobial activity against Streptococcus intermedius SI006 planktonic cells harboring luxS mutant gene assessed as bacterial count at 0.35 ug/ml in presence of 0.8 nM autoinducer 4,5-dihydroxy-2,3-pentanedione (Rvb =768.6 +/- 46.24 10^8 CFU/ml). In kind it is functional.
Test [11] concerns Streptococcus intermedius. Kind of test: Antimicrobial activity against Streptococcus intermedius NCTC 11324 assessed as growth inhibition at 0.5 ug/ml. In kind it is functional. Summed up: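 Broth microdilution MIC in ultra-low-binding 96-well plates, inoculum ≈4 × 10^5. Growth was read at 595 nm, and the MIC was taken as the lowest antibiotic concentration inhibiting growth.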

Test [12] relates to Streptococcus intermedius. Nature of the test: Antimicrobial activity against Streptococcus intermedius NCTC 11324 planktonic cells assessed as bacterial count at 0.20 ug/ml (Rvb =756.9 +/- 62.98 10^8 CFU/ml). In kind it is functional. In a few lines: (§1)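 Planktonic wild-type cells were inoculated at ≈4 × 10^5 CFU/ml in TSB in ultra-low-binding plates. Media were without or with ampicillin (0.02 to 0.14 μg/ml), ciprofloxacin (0.10 to 0.35 μg/ml) or tetracycline (0.03 to 0.20 μg/ml). After 12 h at 37°C in 5% CO2 aerobic air, CFU were counted, run in parallel with the BacTiter-Glo ATP assay. Experiments were done three times in two parallels.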

Test [13] has as its system Streptococcus intermedius. Kind of test: Antimicrobial activity against Streptococcus intermedius NCTC 11324 planktonic cells assessed as bacterial count at 0.25 ug/ml (Rvb =756.9 +/- 62.98 10^8 CFU/ml). In kind it is functional. Summed up: as §1
For test [14], the system named is Streptococcus intermedius. Nature of the test: Antimicrobial activity against Streptococcus intermedius NCTC 11324 planktonic cells assessed as bacterial count at 0.30 ug/ml (Rvb =756.9 +/- 62.98 10^8 CFU/ml). In kind it is functional. Summed up:
as §1

The test system of test [15] is Streptococcus intermedius. Nature of the test: Antimicrobial activity against Streptococcus intermedius NCTC 11324 planktonic cells assessed as bacterial count at 0.35 ug/ml (Rvb =756.9 +/- 62.98 10^8 CFU/ml). In kind it is functional.
Test [16] relates to Streptococcus intermedius. Kind of test: Antimicrobial activity against Streptococcus intermedius SI006 planktonic cells harboring luxS mutant gene assessed as bacterial count at 0.25 ug/ml (Rvb =708.1 +/- 47.64 10^8 CFU/ml). In kind it is functional.
The subject of test [17] is Streptococcus intermedius. Nature of the test: Antimicrobial activity against Streptococcus intermedius SI006 planktonic cells harboring luxS mutant gene assessed as bacterial count at 0.30 ug/ml (Rvb =708.1 +/- 47.64 10^8 CFU/ml). In kind it is functional.
For test [18], the system named is Streptococcus intermedius. Kind of test: Antimicrobial activity against Streptococcus intermedius SI006 planktonic cells harboring luxS mutant gene assessed as bacterial count at 0.35 ug/ml (Rvb =708.1 +/- 47.64 10^8 CFU/ml). In kind it is functional.
Test [19] concerns Streptococcus intermedius. Nature of the test: Antimicrobial activity against Streptococcus intermedius SI006 planktonic cells harboring luxS mutant gene assessed as bacterial count at 0.20 ug/ml in presence of 0.8 nM autoinducer 4,5-dihydroxy-2,3-pentanedione (Rvb =768.6 +/- 46.24 10^8 CFU/ml). In kind it is functional.
The test system of test [20] is Streptococcus intermedius. Kind of test: Antimicrobial activity against Streptococcus intermedius SI006 planktonic cells harboring luxS mutant gene assessed as bacterial count at 0.25 ug/ml in presence of 0.8 nM autoinducer 4,5-dihydroxy-2,3-pentanedione (Rvb =768.6 +/- 46.24 10^8 CFU/ml). In kind it is functional.
Test [21] has as its system Streptococcus intermedius. Nature of the test: Antimicrobial activity against Streptococcus intermedius SI006 planktonic cells harboring luxS mutant gene assessed as bacterial count at 0.30 ug/ml in presence of 0.8 nM autoinducer 4,5-dihydroxy-2,3-pentanedione (Rvb =768.6 +/- 46.24 10^8 CFU/ml). In kind it is functional.

Calls of active or inactive are those of the source. No cut-off for these calls is given here.

`O=C(O)c1cn(C2CC2)c2cc(N3CCNCC3)c(F)cc2c1=O` [CIPROFLOXACIN]: in test [1], the outcome was inactive. For the same compound, the CFU in test [2] is on record as 768.1 ×10⁵ /ml; in test [3], 663.8 ×10⁵ /ml; in test [4], 577.2 ×10⁵ /ml; in test [5] it was 324.1 ×10⁵ /ml; in test [6], 333 ×10⁵ /ml; in test [7], 131 ×10⁵ /ml. Also, the CFU was found to be 814.7 ×10⁵ /ml in test [8]; 519.5 ×10⁵ /ml in [9]; 2.3 ×10⁸ /ml in [10]; 5.87 ×10⁸ /ml in test [12]; 5.14 ×10⁸ /ml in [13]; 3.12 ×10⁸ /ml in test [14]. The CFU worked out at 2.6 ×10⁸ /ml in test [15]; 1.16 ×10⁸ /ml in test [16]; 0.74 ×10⁸ /ml in test [17]; 0.4 ×10⁸ /ml in [18]; 5.3 ×10⁸ /ml in test [19]; 4.72 ×10⁸ /ml in test [20]. Besides, in [21], the CFU was 3.1 ×10⁸ /ml. Besides, in test [11], the Activity came out at 0.5 µg/mL.

The values are drawn from ChEMBL document CHEMBL1649212, “AI-2/LuxS is involved in increased biofilm formation by Streptococcus intermedius in the presence of antibiotics” (2009).
